Bioassay records from PubChem BioAssay.
CHO parental Ca = ATP-evoked calcium signal inhibitors, parental CHO, primary screen, counter-screen for OX1R antagonist project, cell-based, fluorescence, Fluo-8 calcium dye; 330,000 tested, 0.63% active; inhibition, % at 5.6 µM; AID 463079, 2010; parental CHO-K1, ATP-induced calcium, Fluo-8 fluorescence;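 active = inhibition above that plate's mean sample inhibition plus 3 SD, cut at about 26% in these data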
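Assay system: untransfected parental CHO cell line. Also added: ATP agonist challenge. Dosing: one dose, 5.6 µM nominal. Measured by: Fluo-8 fluorescence. Read-out: % inhibition. Benchmarks: ATP wells versus no-ATP DMSO wells. Repeats: no replicates.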
OX1R antag-1 = OX1R (HCRTR1) antagonists, primary screen, fluorescence, CHO/OX1R cells, Fluo-8 calcium, orexin A; Orexin/Hypocretin receptor type 1 (Homo sapiens), O43613; inhibition, % at 5 µM; Fluo-8 calcium fluorescence; AID 434989, 2010; 330,000 tested, 0.43% active;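 active = inhibition above its plate's threshold, mean inhibition of all tested compounds on the plate plus 3 SD, cut at about 37% in these data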
Target sequence (O43613 whole entry, looked up): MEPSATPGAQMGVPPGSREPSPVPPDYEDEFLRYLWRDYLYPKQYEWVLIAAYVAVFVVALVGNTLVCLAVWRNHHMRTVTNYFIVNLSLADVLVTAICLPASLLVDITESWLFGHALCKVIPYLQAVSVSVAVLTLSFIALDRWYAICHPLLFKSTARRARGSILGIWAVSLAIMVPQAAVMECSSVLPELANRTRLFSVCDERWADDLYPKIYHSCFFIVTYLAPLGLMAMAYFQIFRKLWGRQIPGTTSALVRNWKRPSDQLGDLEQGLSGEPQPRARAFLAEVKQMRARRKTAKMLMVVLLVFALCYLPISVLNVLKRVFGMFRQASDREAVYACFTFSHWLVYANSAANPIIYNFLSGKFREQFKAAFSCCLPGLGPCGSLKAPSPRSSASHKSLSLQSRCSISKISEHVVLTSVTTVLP
OXTR ag = human OXTR agonists, primary screen, fluorescence, CHO-OTR cells, Fluo-8 calcium; AID 2435, 2010; Oxytocin receptor (Homo sapiens), P30559; 320,000 tested, 0.32% active; Fluo-8 calcium fluorescence; normalized: DMSO 0%, oxytocin 100%; activation, % at 3 µM;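 active = activation above the mean of all tested compounds plus 3 SD, cutoff set per screening run, cut at about 20% in these data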;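 note: peak over basal fluorescence ratio from a 100 s FLIPR kinetic read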
V1aR counter = agonists of human V1a receptor, primary screen, counter-screen for OXTR agonist project, fluorescence, CHO-V1R cells; 320,000 tested, 0.25% active; activation, % at 3 µM; Vasopressin V1a receptor (Homo sapiens), P37288; Fluo-8 calcium fluorescence, agonist mode; 0% DMSO, 100% 3 nM vasopressin;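 active = activation above the mean activation of all tested compounds plus 3 SD, per screening run, cut at about 20% in these data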;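 note: signal is peak over basal fluorescence ratio across a 100 second FLIPR read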
OXTR potentiate = human OXTR potentiators, primary screen, fluorescence, CHO-OTR cells, Fluo-8 calcium. Oxytocin receptor (Homo sapiens), P30559. Fluo-8 calcium fluorescence, potentiator mode; 0% = oxytocin EC15, 100% = EC100. activation, % at 3 µM. 320,000 tested, 0.061% active;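 active = activation above that plate's cutoff, the mean activation of tested compounds plus 3 SD, cut at about 6.6% in these data, passing the limit was not always enough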
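Assay system: CHO cell line stably expressing human OTR. Reagent: EC15 oxytocin agonist. Dosing: single dose, 3.0 µM nominal final compound concentration. Timing: compound 6 min at room temperature before oxytocin, 100 s read. Signal: kinetic Fluo-8 calcium fluorescence. Controls: oxytocin EC15 low and EC100 high.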
OX1R antag-2 = antagonists of human orexin 1 receptor (OX1R) | AID 485270, 2010 | 330,000 tested, 1.8% active | OX1R-expressing cells, FRET antagonist read-out | Orexin/Hypocretin receptor type 1 (Homo sapiens), O43613 | inhibition, % at 6.6 µM; in the data active = inhibition mostly above about 38%, no sharp cut-off; inactive = mostly below about 40%
Numbers stand for hits; – = inactive; · = not tested or not shown. Hits are enriched below; roughly 2.7% of the tested compounds scored in any of these assays.

SMILES | CHO parental Ca | OX1R antag-1 | OXTR ag | V1aR counter | OXTR potentiate | OX1R antag-2
O=C(Nc1cccc(-c2nc3cccnc3s2)c1)c1ccco1 | – | – | – | – | – | 64.2
O=C(CNC(=O)c1cccc(F)c1)N/N=C/c1ccc([N+](=O)[O-])s1 | – | – | – | – | – | 49.5
CCOC(=O)c1ccc(NC(=O)c2ccccc2N(C)S(=O)(=O)c2ccccc2)cc1 | – | – | – | – | – | –
COCCNC(=O)C(c1ccc(C)cc1)N(Cc1ccco1)C(=O)CCC(=O)Nc1ccccn1 (stereo unspecified) | – | – | – | – | – | 56
COc1ccc(C(C)C)cc1S(=O)(=O)NC1CCCC1 | – | – | – | – | – | –
O=C(Nc1ccc([N+](=O)[O-])cc1)c1ccc(Cn2cc([N+](=O)[O-])cn2)cc1 | – | – | – | – | – | –
COC(=O)[C@]1(Cc2ccccc2)N[C@H](CN(C)C(C)=O)[C@@H]2C(=O)N(Cc3ccccc3)C(=O)[C@@H]21 | – | – | – | – | – | –
CN(CC(=O)N1CCCCC1)S(=O)(=O)c1cccc2nsnc12 | – | – | – | – | – | 55
O=C1N=C(N2CCOCC2)S/C1=C\c1cccnc1 | – | – | – | – | – | 37
CC1(C(=O)N2CCC(CC3CC(c4cccc(Br)c4)=NO3)(C(=O)NCC3CCCCC3)CC2)CC1 (stereo unspecified) | – | – | – | – | – | –
Cc1cccc(COc2ccc(/C=C3/C(=O)N(C)C(=S)N3C)cc2)c1 | – | – | – | – | – | –
COc1ccc(N=Nc2c(C)[nH][nH]c2=O)cc1 | – | – | – | – | – | 57
Cc1cccc2cc3c(N)c(C(=O)Nc4ccc(N5CCOCC5)cc4)sc3nc12 | – | – | – | – | – | –
COc1ccc(C2SCCN2C(=S)Nc2cccc(C(F)(F)F)c2)cc1 (stereo unspecified) | – | – | 39 | 22 | – | –
O=C(NCC1(N2CCCCC2)CCCCC1)C1CC(=O)N(c2ccc3c(c2)OCCO3)C1 (stereo unspecified) | – | – | – | – | – | –
Cc1cc(C)cc(NC(=O)CSc2ccc(-c3cccs3)nn2)c1 | – | – | – | – | – | 62.2
Cc1ccccc1NS(=O)(=O)c1cccc(-c2nnc(-c3ccccc3)o2)c1 | – | – | – | – | – | 40
Cc1ccc(C(=O)OCC(=O)NNC(=O)c2ccc([N+](=O)[O-])cc2)o1 | – | – | – | – | – | 41
CN(CC(=O)NC(=O)NCc1ccccc1)CC(=O)Nc1ccc(Cl)c(C(F)(F)F)c1 | – | – | – | – | – | –
O=C(CN1C(=O)C2CC=CCC2C1=O)Nc1nc(-c2ccc(F)c(F)c2)cs1 (stereo unspecified) | – | – | – | – | – | –
Cc1ccc(OCC(=O)OCC(=O)c2ccccc2)cc1C | – | – | – | – | – | –
COc1ccc(Nc2nnc(Cc3ccncc3)c3ccccc23)c(OC)c1 | – | – | – | – | – | –
COc1ccc(Br)cc1/C=N/NC(=O)c1ccc(OC)c(OC)c1 | – | – | – | – | – | 43
N=c1c(C(=O)NCCN2CCOCC2)cc2c(=O)n3ccccc3nc2n1CCCN1CCOCC1 | – | – | – | – | – | 69.0
Cc1ccc(NC(=O)c2ccccc2OCC(=O)Nc2ccccc2F)cc1S(=O)(=O)N(C)C | – | – | – | – | – | –
SMILES | CHO parental Ca | OX1R antag-1 | OXTR ag | V1aR counter | OXTR potentiate | OX1R antag-2
CC(C)N(C(=O)[C@H]1C[C@H](CC(=O)NCCN2CCOCC2)C(=O)N2CCc3c([nH]c4ccc(Cl)cc34)[C@]12C)C(C)C | – | – | · | · | · | –
COc1ccccc1NC(=O)COC(=O)c1cc(C)nc2ccccc12 | – | – | – | – | – | 43
O=[N+]([O-])c1cc(Cl)cc(C2=NCCN2)c1 | – | – | – | – | – | 61
CCOCc1nnc(NC(=O)C2c3ccccc3Oc3ccccc32)s1 | – | – | 29.6 | 21.9 | – | –
CC(C)C[C@H](NC(=O)c1nc[nH]c1C(=O)NCCCCCNC(=O)OC(C)(C)C)C(=O)OCc1ccccc1 | – | – | – | – | – | –
S=C(NCCc1ccccc1)Nc1ccc(Cl)cc1 | – | – | – | – | – | –
Cc1cc(Br)ccc1NC(=O)CSc1nnc(CN2CCOCC2)n1C | – | – | – | – | – | –
Cc1cc(=O)[nH]c(N/N=C/c2c[nH]c3ccccc23)n1 | – | – | – | – | – | –
COc1ccc(NC(=O)Nc2cccc(OC)c2)cc1 | – | – | – | – | – | –
CCCCOc1ccc(CC(=O)NO)cc1 | 44 | – | – | – | – | –
O=C(Nc1ccc(Cl)c(Cl)c1)N1CCCCCC1 | 33 | – | – | – | – | –
CNC(=O)c1cc2c(ccc3ccccc32)o1 | – | – | – | – | – | –
CCN(CC)c1ccc(-c2nn3c(-c4ccccc4OC)nnc3s2)cc1 | 30 | – | – | – | – | 39
CCOC(=O)C1CCN(C(=O)c2ccc(S(=O)(=O)Nc3ccccc3OC)cc2)CC1 | – | – | – | – | – | –
CC(/C=N/NC(=O)c1ccc(Br)cc1)=C\c1ccccc1 | 66 | – | – | – | – | –
CCc1nc(SCC(=O)NC2CCCC2)c2oc3ccccc3c2n1 | – | – | – | – | – | –
O=C1c2ccccc2-c2nccnc21 | – | – | – | – | – | 111
CC(C)=CCC/C(C)=C/CNC(=O)C[C@H]1C[C@H](C(=O)N2CCOCC2)[C@@]2(CCC3CCCC3)c3[nH]c4cc(-c5ccco5)ccc4c3CCN2C1=O | – | – | · | · | · | –
CCOCC(=O)Nc1c(C(=O)Nc2ccccc2OC)oc2ccccc12 | – | – | – | – | – | –
Cc1ccccc1C(=O)NNC(=S)NC(=O)c1cccs1 | – | – | 36.1 | 64.6 | – | –
Cc1[nH]cnc1C(=O)N/N=C/c1ccc([N+](=O)[O-])s1 | – | – | – | – | – | 71
COc1ccc(CNc2ncnc3sccc23)cc1 | 45 | – | – | – | – | –
CCOC(=O)c1nn(-c2ccccc2C)c(=O)c2c(N)scc12 | – | – | – | – | – | –
